Measured values from ChEMBL document CHEMBL4715745, “Synthesis and biological evaluation of novel FK228 analogues as potential isoform selective HDAC inhibitors” (Eur J Med Chem, 2016).
pIC50: −log10 of the molar value. Values belong to the compound of their own block, whether it stands above or below them.

Legend:
OVCAR-8 = assay: Growth inhibition of human OVCAR-8 cells measured after 48 hrs by sulforhodamine B assay; type: functional
Procedure, shortened: (§1)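 Panel of 39 human cancer cell lines tested at the Japanese Foundation for Cancer Research. Five concentrations per compound, spanning 10⁻¹¹–10⁻⁷ M, 10⁻¹⁰–10⁻⁶ M or 10⁻⁸–10⁻⁴ M, were used to build dose-response curves. GI₅₀ is the concentration giving 50% growth inhibition relative to control.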

SF-268 = assay: Growth inhibition of human SF-268 cells measured after 48 hrs by sulforhodamine B assay; type: functional; procedure, shortened: as §1
HCT-116 = assay: Growth inhibition of human HCT-116 cells measured after 48 hrs by sulforhodamine B assay; type: functional; procedure, shortened: as §1
[1] = Growth inhibition of human BSY1 cells measured after 48 hrs by sulforhodamine B assay; type: functional; details: BSY-1; procedure, shortened: as §1
NCI-H23 = assay: Growth inhibition of human NCI-H23 cells measured after 48 hrs by sulforhodamine B assay; type: functional; procedure, shortened: as §1
NCI-H522 = assay: Growth inhibition of human NCI-H522 cells measured after 48 hrs by sulforhodamine B assay; type: functional; procedure, shortened: as §1
MDA-MB-231 = assay: Growth inhibition of human MDA-MB-231 cells measured after 48 hrs by sulforhodamine B assay; type: functional; procedure, shortened: as §1
[2] = Growth inhibition of human HBC4 cells measured after 48 hrs by sulforhodamine B assay; type: functional; procedure, shortened: as §1
MKN-28 = assay: Growth inhibition of human MKN-28 cells measured after 48 hrs by sulforhodamine B assay; type: functional; procedure, shortened: as §1
HCC 2998 = assay: Growth inhibition of human HCC 2998 cells measured after 48 hrs by sulforhodamine B assay; type: functional; procedure, shortened: as §1
SNB-78 = assay: Growth inhibition of human SNB-78 cells measured after 48 hrs by sulforhodamine B assay; type: functional; procedure, shortened: as §1
RXF 631 = assay: Growth inhibition of human RXF 631 cells measured after 48 hrs by sulforhodamine B assay; type: functional; procedure, shortened: as §1
MKN-1 = assay: Growth inhibition of human MKN-1 cells measured after 48 hrs by sulforhodamine B assay; type: functional; procedure, shortened: as §1
OVCAR-4 = assay: Growth inhibition of human OVCAR-4 cells measured after 48 hrs by sulforhodamine B assay; type: functional; procedure, shortened: as §1
HCT-15 = assay: Growth inhibition of human HCT-15 cells measured after 48 hrs by sulforhodamine B assay; type: functional; procedure, shortened: as §1
DU-145 = assay: Growth inhibition of human DU-145 cells measured after 48 hrs by sulforhodamine B assay; type: functional; procedure, shortened: as §1
St-4 = assay: Growth inhibition of human St-4 cells measured after 48 hrs by sulforhodamine B assay; type: functional; procedure, shortened: as §1
A549 = assay: Growth inhibition of human A549 cells measured after 48 hrs by sulforhodamine B assay; type: functional; procedure, shortened: as §1
ACHN = assay: Growth inhibition of human ACHN cells measured after 48 hrs by sulforhodamine B assay; type: functional; procedure, shortened: as §1
DMS-273 = assay: Growth inhibition of human DMS-273 cells measured after 48 hrs by sulforhodamine B assay; type: functional; procedure, shortened: as §1
KM12 = assay: Growth inhibition of human KM12 cells measured after 48 hrs by sulforhodamine B assay; type: functional; procedure, shortened: as §1
SK-OV-3 = assay: Growth inhibition of human SK-OV-3 cells measured after 48 hrs by sulforhodamine B assay; type: functional; procedure, shortened: as §1
PC-3 = assay: Growth inhibition of human PC-3 cells measured after 48 hrs by sulforhodamine B assay; type: functional; procedure, shortened: as §1
[3] = Selectivity index, ratio of IC50 for mouse HDAC6 expressed in 293T cells to IC50 for human HDAC1 expressed in 293T cells using Ac-KGLGK(Ac)-MCA as substrate incubated for 30 mins in presence of 0.1 mM DTT by fluorescence plate reader assay; details: 0.5 h
Procedure, shortened: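 Ratio of HDAC6 IC₅₀ to HDAC1 IC₅₀, taken as selectivity for class I HDAC1 over class II HDAC6. Both enzyme assays were run in the presence of 0.1 mM DTT.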

OVCAR-5 = assay: Growth inhibition of human OVCAR-5 cells measured after 48 hrs by sulforhodamine B assay; type: functional; procedure, shortened: as §1
SNB-75 = assay: Growth inhibition of human SNB-75 cells measured after 48 hrs by sulforhodamine B assay; type: functional; procedure, shortened: as §1
HT-29 = assay: Growth inhibition of human HT-29 cells measured after 48 hrs by sulforhodamine B assay; type: functional; procedure, shortened: as §1
U-251 = assay: Growth inhibition of human U-251 cells measured after 48 hrs by sulforhodamine B assay; type: functional; procedure, shortened: as §1
Histone deacetylase 1 = Histone deacetylase 1 (Homo sapiens, UniProt Q13547); assay: Inhibition of human HDAC1 expressed in 293T cells using Ac-KGLGK(Ac)-MCA as substrate incubated for 30 mins in presence of 0.1 mM DTT by fluorescence plate reader assay; design: species or system HEK293T
Histone deacetylase 1, sequence (Q13547 whole entry): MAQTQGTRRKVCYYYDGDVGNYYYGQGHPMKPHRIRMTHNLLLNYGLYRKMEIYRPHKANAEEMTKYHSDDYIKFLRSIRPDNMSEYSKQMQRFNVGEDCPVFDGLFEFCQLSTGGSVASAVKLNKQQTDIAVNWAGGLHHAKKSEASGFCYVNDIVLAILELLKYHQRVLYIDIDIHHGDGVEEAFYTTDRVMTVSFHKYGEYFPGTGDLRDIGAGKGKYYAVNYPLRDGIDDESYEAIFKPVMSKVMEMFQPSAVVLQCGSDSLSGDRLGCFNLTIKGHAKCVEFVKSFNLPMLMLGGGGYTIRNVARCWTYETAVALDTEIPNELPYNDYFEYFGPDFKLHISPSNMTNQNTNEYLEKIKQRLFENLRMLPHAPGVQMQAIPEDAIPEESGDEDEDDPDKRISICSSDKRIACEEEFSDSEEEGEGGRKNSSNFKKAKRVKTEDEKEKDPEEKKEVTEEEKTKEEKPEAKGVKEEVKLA

SF-295 = assay: Growth inhibition of human SF-295 cells measured after 48 hrs by sulforhodamine B assay; type: functional; procedure, shortened: as §1
OVCAR-3 = assay: Growth inhibition of human OVCAR-3 cells measured after 48 hrs by sulforhodamine B assay; type: functional; procedure, shortened: as §1
[4] = Growth inhibition of human HBC5 cells measured after 48 hrs by sulforhodamine B assay; type: functional; procedure, shortened: as §1
MKN-7 = assay: Growth inhibition of human MKN-7 cells measured after 48 hrs by sulforhodamine B assay; type: functional; procedure, shortened: as §1
LOX IMVI = assay: Growth inhibition of human LOX IMVI cells measured after 48 hrs by sulforhodamine B assay; type: functional; procedure, shortened: as §1
NCI-H226 = assay: Growth inhibition of human NCI-H226 cells measured after 48 hrs by sulforhodamine B assay; type: functional; procedure, shortened: as §1
[5] = biological target: T1, Protein deacetylase HDAC6 (Mus musculus, UniProt Q9Z2V5); assay: Inhibition of mouse HDAC6 expressed in 293T cells using Ac-KGLGK(Ac)-MCA as substrate incubated for 30 mins in presence of 0.1 mM DTT by fluorescence plate reader assay; design: species or system HEK293T
T1 sequence (Q9Z2V5 whole entry): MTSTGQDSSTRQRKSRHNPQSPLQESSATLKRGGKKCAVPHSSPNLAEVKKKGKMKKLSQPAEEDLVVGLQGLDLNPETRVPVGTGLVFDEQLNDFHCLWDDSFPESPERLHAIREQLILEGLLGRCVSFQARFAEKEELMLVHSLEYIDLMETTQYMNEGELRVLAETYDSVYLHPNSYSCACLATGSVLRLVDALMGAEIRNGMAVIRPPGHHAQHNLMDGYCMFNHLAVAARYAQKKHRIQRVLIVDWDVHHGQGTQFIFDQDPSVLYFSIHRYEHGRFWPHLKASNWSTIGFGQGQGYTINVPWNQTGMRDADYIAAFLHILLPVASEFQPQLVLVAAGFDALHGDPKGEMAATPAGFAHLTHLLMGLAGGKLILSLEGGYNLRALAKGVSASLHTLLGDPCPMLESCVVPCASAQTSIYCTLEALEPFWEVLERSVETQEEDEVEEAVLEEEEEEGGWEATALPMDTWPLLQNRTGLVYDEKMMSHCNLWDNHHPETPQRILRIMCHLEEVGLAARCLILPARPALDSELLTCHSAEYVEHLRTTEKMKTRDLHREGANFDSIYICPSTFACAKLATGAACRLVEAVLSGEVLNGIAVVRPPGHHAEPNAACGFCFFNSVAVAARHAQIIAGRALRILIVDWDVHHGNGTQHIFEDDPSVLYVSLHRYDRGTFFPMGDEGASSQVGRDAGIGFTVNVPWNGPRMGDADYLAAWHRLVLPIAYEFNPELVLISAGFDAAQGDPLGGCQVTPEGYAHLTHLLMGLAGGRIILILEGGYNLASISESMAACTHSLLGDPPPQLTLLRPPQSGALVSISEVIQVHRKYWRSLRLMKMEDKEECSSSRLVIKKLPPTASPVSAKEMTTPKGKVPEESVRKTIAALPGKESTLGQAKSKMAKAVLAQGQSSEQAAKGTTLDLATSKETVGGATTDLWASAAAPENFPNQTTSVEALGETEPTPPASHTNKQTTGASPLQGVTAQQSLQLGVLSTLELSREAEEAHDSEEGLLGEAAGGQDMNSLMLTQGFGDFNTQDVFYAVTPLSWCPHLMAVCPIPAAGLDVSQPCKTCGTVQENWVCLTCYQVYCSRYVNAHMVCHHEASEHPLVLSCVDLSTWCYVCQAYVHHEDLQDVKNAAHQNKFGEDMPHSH
Procedure, shortened: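 HDAC enzyme assay run in the presence of 0.1 mM dithiothreitol (DTT); IC₅₀ determined.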

SF-539 = assay: Growth inhibition of human SF-539 cells measured after 48 hrs by sulforhodamine B assay; type: functional; procedure, shortened: as §1
DMS-114 = assay: Growth inhibition of human DMS-114 cells measured after 48 hrs by sulforhodamine B assay; type: functional; procedure, shortened: as §1
MCF7 = assay: Growth inhibition of human MCF7 cells measured after 48 hrs by sulforhodamine B assay; type: functional; procedure, shortened: as §1
MKN-74 = assay: Growth inhibition of human MKN-74 cells measured after 48 hrs by sulforhodamine B assay; type: functional; procedure, shortened: as §1
MKN-45 = assay: Growth inhibition of human MKN-45 cells measured after 48 hrs by sulforhodamine B assay; type: functional; procedure, shortened: as §1
NCI-H460 = assay: Growth inhibition of human NCI-H460 cells measured after 48 hrs by sulforhodamine B assay; type: functional; procedure, shortened: as §1

- GI50 (OVCAR-8): 18000 nM
- GI50 (HCT-116): 2500 nM
- GI50 (NCI-H23): 36000 nM
- GI50 (NCI-H522): 680 nM
- GI50 (MDA-MB-231): 9200 nM
- GI50 (MKN-28): 95000 nM
- GI50 (HCC 2998): 13000 nM
- GI50 (MKN-1): 12000 nM
- GI50 (OVCAR-4): 46000 nM
- GI50 (HCT-15): 100000 nM
- GI50 (DU-145): 5400 nM
- GI50 (A549): 10000 nM
- GI50 (ACHN): 43000 nM
- GI50 (SK-OV-3): 12000 nM
- GI50 (PC-3): 11000 nM
- GI50 (OVCAR-5): 3100 nM
- GI50 (HT-29): 2700 nM
- GI50 (U-251): 17000 nM
- pIC50 (Histone deacetylase 1): 7.03
- GI50 (OVCAR-3): 13000 nM
- GI50 (MKN-7): 47000 nM
- GI50 (NCI-H226): 61000 nM
- pIC50 [5]: 5.88
- GI50 (MCF7): 33000 nM
- GI50 (MKN-74): 16000 nM
- GI50 (MKN-45): 100000 nM
- GI50 (NCI-H460): 15000 nM
SMILES: CC(C)[C@H]1NC(=O)C[C@H]2/C=C/CCSSC[C@@H](NC1=O)C(=O)NCC(=O)NCC(=O)O2
- GI50 (SF-268): 12000 nM
- GI50 [1]: 18000 nM
- GI50 [2]: 13000 nM
- GI50 (SNB-78): 610 nM
- GI50 (RXF 631): 91000 nM
- GI50 (St-4): 81000 nM
- GI50 (DMS-273): 47000 nM
- GI50 (KM12): 12000 nM
- Ratio IC50 [3]: 14
- GI50 (SNB-75): 950 nM
- GI50 (SF-295): 40000 nM
- GI50 [4]: 39000 nM
- GI50 (LOX IMVI): 2900 nM
- GI50 (SF-539): 3300 nM
- GI50 (DMS-114): 5200 nM

SMILES: CC(C)[C@H]1NC(=O)C[C@H]2/C=C/CCSSC[C@@H](NC1=O)C(=O)N[C@H](C)C(=O)NCC(=O)O2
- GI50 (OVCAR-8): 31 nM
- GI50 (SF-268): 31 nM
- GI50 (HCT-116): 10 nM
- GI50 [1]: 36 nM
- GI50 (NCI-H23): 31 nM
- GI50 (NCI-H522): 10 nM
- GI50 (MDA-MB-231): 21 nM
- GI50 [2]: 30 nM
- GI50 (MKN-28): 440 nM
- GI50 (HCC 2998): 14 nM
- GI50 (SNB-78): 10 nM
- GI50 (RXF 631): 110 nM
- GI50 (MKN-1): 36 nM
- GI50 (OVCAR-4): 100 nM
- GI50 (HCT-15): 6700 nM
- GI50 (DU-145): 21 nM
- GI50 (St-4): 410 nM
- GI50 (A549): 15 nM
- GI50 (ACHN): 270 nM
- GI50 (DMS-273): 89 nM
- GI50 (KM12): 20 nM
- GI50 (SK-OV-3): 19 nM
- GI50 (PC-3): 70 nM
- Ratio IC50 [3]: 480
- GI50 (OVCAR-5): 14 nM
- GI50 (SNB-75): 10 nM
- GI50 (HT-29): 13 nM
- GI50 (U-251): 19 nM
- pIC50 (Histone deacetylase 1): 8.68
- GI50 (SF-295): 71 nM
- GI50 (OVCAR-3): 22 nM
- GI50 [4]: 160 nM
- GI50 (MKN-7): 260 nM
- GI50 (LOX IMVI): 11 nM
- GI50 (NCI-H226): 110 nM
- pIC50 [5]: 6.00
- GI50 (SF-539): 10 nM
- GI50 (DMS-114): 17 nM
- GI50 (MCF7): 37 nM
- GI50 (MKN-74): 35 nM
- GI50 (MKN-45): 500 nM
- GI50 (NCI-H460): 15 nM
